≈ marks a conversion by molar mass, not a printed value. Calls of active or inactive are those of the source. The calls are words filed in the database; no cut-off is given here.
Experiments:
[1] = test system: Mycobacterium tuberculosis; experiment: Growth inhibition of Mycobacterium tuberculosis H37Rv exposed to plasma from BALB/c mouse treated with 300 mg/kg, po administered through microemulsion vehicle as single oral dose per gavage after 1 hr by Resazurin microtiter assay; type: functional; details: read-out: GI
In short: (§1)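 The microemulsion was 10% cholesterol, 10% phosphatidylcholine/sodium oleate/polyoxyl 40 hydrogenated castor oil (3:6:8) and 80% phosphate buffer pH 7.4. Plasma taken at 0.3, 1, 2 or 4 h was tested by REMA for % Mtb growth inhibition, and plasma level was estimated against the in-vitro REMA MIC.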

[2] = test system: Staphylococcus aureus; experiment: Antimicrobial activity against Staphylococcus aureus ATCC 29213 at 200 uM incubated for 16 hrs; type: functional
[3] = test system: Mus musculus; experiment: Genotoxicity in Swiss mouse assessed as incidence of micronucleated peripheral blood reticulocytes at 50 to 500 mg/kg dosed via gavage by micronucleus assay; type: toxicity, organism-based; details: in vivo, po
[4] = test system: Mus musculus; experiment: Nephrotoxicity in BALB/c mouse assessed as change in urea level in blood at 200 mg/kg, po qd administered via gavage after 10 days; type: toxicity, organism-based; details: in vivo, 240 h
[5] = Induction of nitric oxide release by Griess assay
In short: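 Griess assay: chemical detection of nitrite ions in solution as indicator of nitric oxide release.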

[6] = test system: Mycobacterium tuberculosis; experiment: Down-regulation of HSP gene in Mycobacterium tuberculosis H37Rv at 2 times MIC90 after 4 hrs by microarray analysis; type: functional
[7] = test system: Candida albicans; experiment: Antimicrobial activity against Candida albicans ATCC 10231 at 200 uM incubated for 48 hrs; type: functional
[8] = test system: Mycobacterium tuberculosis; experiment: Upregulation of ribosomal protein gene in Mycobacterium tuberculosis H37Rv at 2 times MIC90 after 4 hrs by microarray analysis; type: functional
[9] = test system: Mycobacterium tuberculosis; experiment: Up-regulation of heat shock protein genes in Mycobacterium tuberculosis H37Rv at 2 times MIC after 4 hrs by microarray analysis; type: functional
[10] = test system: Mus musculus; experiment: Toxicity in BALB/c mouse assessed as change in lung weight at 200 mg/kg, po qd administered via gavage after 10 days; type: organism-based; details: in vivo, 240 h
In short: (§2)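 Mice given one daily oral gavage dose of 200 mg/kg body weight for 10 days with daily behavioural monitoring (hippocratic screening); heart, lung, spleen, kidney and liver weights compared with controls by ANOVA and Dunnett's test, p < 0.05.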

[11] = test system: Mycobacterium tuberculosis; experiment: Bactericidal activity against Mycobacterium tuberculosis H37Rv ATCC 27294 assessed as colony forming units at 41.24 uM after 48 hrs by time kill analysis; type: functional
In short: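 Time–kill: H37Rv ATCC 27294 exposed to drug at 41.24 μM, alongside INH 0.72 μM, RMP 0.01 μM and MOX 0.88 μM; log10 CFU/mL followed over days. Counts are the mean of three independent assays, ± SD.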

[12] = test system: Mycobacterium tuberculosis; experiment: Downregulation of htrA gene in Mycobacterium tuberculosis H37Rv at 2 times MIC90 after 4 hrs by microarray analysis; type: functional
[13] = Chemical stability in PBS at pH 5.5 assessed as drug degradation after 10 hrs by HPLC-UV analysis; type: physicochemical; details: read-out: Drug degradation
[14] = test system: Mus musculus; experiment: Hepatotoxicity in BALB/c mouse assessed as change in alkaline phosphatase level in plasma at 200 mg/kg, po qd administered via gavage after 10 days; type: toxicity, organism-based; details: in vivo, 240 h
[15] = test system: Mus musculus; experiment: Hepatotoxicity in BALB/c mouse assessed as change in aspartate aminotransferase level in plasma at 200 mg/kg, po qd administered via gavage after 10 days; type: toxicity, organism-based; details: in vivo, 240 h
[16] = test system: Mus musculus; experiment: Hepatotoxicity in BALB/c mouse assessed as change in alanine aminotransferase level in plasma at 200 mg/kg, po qd administered via gavage after 10 days; type: toxicity, organism-based; details: in vivo, 240 h
[17] = test system: Mycobacterium tuberculosis; experiment: Antitubercular activity against Mycobacterium tuberculosis H37Rv ATCC 27294 infected in mouse J774A.1 cells at 1.46 to 23.86 ug/ml after 3 days relative to control; type: functional
[18] = test system: Mus musculus; experiment: Toxicity in BALB/c mouse assessed as change in spleen weight at 200 mg/kg, po qd administered via gavage after 10 days; type: organism-based; details: in vivo, 240 h; in short: as §2
[19] = test system: Mycobacterium tuberculosis; experiment: Antitubercular activity against Mycobacterium tuberculosis Erdman infected in BALB/c mouse at 200 mg/kg, po qd dosed via gavage starting at 10 days post-infection and terminated at 29 day post-infection for 5 consecutive days each week and measured 3 day wash-out period at 31 day-postinfection; type: functional, organism-based
In short: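 Drug in cholesterol/phospholipid microemulsion was given by oral gavage (200 μL) once daily, 5 days/week, from day 10 to day 29 post-infection; n = 7/group. After a 3-day washout, lungs were homogenized in HBSS-Tween at day 31 and plated on Middlebrook 7H11 for CFU.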

[20] = test system: Mycobacterium tuberculosis; experiment: Growth inhibition of Mycobacterium tuberculosis H37Rv exposed to plasma from BALB/c mouse treated with 300 mg/kg, po administered through microemulsion vehicle as single oral dose per gavage after 2 hrs by Resazurin microtiter assay; type: functional; details: read-out: GI; in short: as §1
[21] = test system: Mus musculus; experiment: Nephrotoxicity in BALB/c mouse assessed as change in kidney morphology at 200 mg/kg, po qd administered via gavage after 10 days by hematoxylin and eosin staining based analysis; type: toxicity, organism-based; details: in vivo, 240 h
In short: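 BALB/c mice dosed orally by gavage once daily at 200 mg/kg; liver and kidney sections stained with H&E and examined for tissue morphology.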

[22] = test system: Mycobacterium tuberculosis; experiment: Up-regulation of ATP synthase sub-units genes in Mycobacterium tuberculosis H37Rv at 2 times MIC90 after 4 hrs by microarray analysis; type: functional
[23] = test system: Mycobacterium tuberculosis; experiment: Antitubercular activity against dormant stage Mycobacterium tuberculosis H37Rv ATCC 27294 incubated for 10 days in anaerobic condition followed by incubation for 28 hrs in ambient gaseous condition measured after day 11 by two fold serial dilution assay; type: functional
[24] = Apparent permeability from apical to basolateral side in human Caco2 cells by LC-MS/MS analysis; type: ADME, cell-based; details: caco-2
In short: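 Caco-2 monolayer permeability measured in both directions (apical-to-basolateral and basolateral-to-apical); result given as apparent permeability coefficient Papp in cm/s.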

[25] = test system: MRC5; experiment: Cytotoxicity against human MRC5 cells assessed as reduction in cell viability after 24 hrs by fluorescence assay; type: cell-based; details: MRC5, 24 h
In short: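 MRC-5 human lung fibroblasts; cytotoxicity reported as IC50.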

Structure (SMILES): O=C(N/N=C/c1ccc2no[n+]([O-])c2c1)c1ccncc1
- inhibition in vivo at 300 mg/kg [1]: 79%
- Activity [2]: inactive
- Activity [3]: Non-Toxic
- Activity [4]: Toxic
- Activity [5]: inactive
- Activity [6]: Active
- Activity [7]: inactive
- Activity [8]: Active
- Activity [9]: inactive
- Activity [10]: Non-Toxic
- Activity [11]: 6.7 log10CFU/ml
- Activity [12]: Active
- degraded at 10 h [13]: 20%
- Activity [14]: Non-Toxic
- Activity [15]: Non-Toxic
- Activity [16]: Non-Toxic
- inhibition (INH) [17]: 90%
- Activity [18]: Non-Toxic
- Activity [19]: inactive
- inhibition in vivo at 300 mg/kg [20]: 76%
- Activity [21]: Non-Toxic
- Activity [22]: Active
- MIC90 [23]: 6.62 µM (≈ 1.88 µg/mL)
- Papp [24]: 5.67 ×10⁻⁶ cm/s
- IC50 [25]: 519 µM

Reference: ChEMBL document CHEMBL4028867, “Design, Synthesis, and Characterization of N-Oxide-Containing Heterocycles with in Vivo Sterilizing Antitubercular Activity” (J Med Chem, 2017)
